Experimental data from ChEMBL document CHEMBL3817826, “H2S-Donating Doxorubicins May Overcome Cardiotoxicity and Multidrug Resistance” (J Med Chem, 2016).
Calls of active or inactive are those of the source. The rule behind the calls is not given here.

Tests used:
[1] = tested on: H9c2; experiment: Cytotoxicity in rat H9c2 cells at 5 uM incubated for 24 hrs by LDH release-based spectrofluorimetrical analysis relative to control; format: cell-based; conditions: h9c2, 24 h
How it was run: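 Cells exposed 24 h to 5 μM drug in DMEM with 10% FBS at 37 °C, 5% CO2. Medium spun 12,000 × g 5 min. Cells sonicated in 82.3 mM triethanolamine phosphate-HCl pH 7.6. LDH in medium and lysate followed 6 min at 340 nm. Extracellular LDH reported as % of total dish activity, duplicate, n = 3, mean ± SD.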

[2] = Half life of compound assessed as human serum esterase-mediated degradation at 100 uM by RP-HPLC analysis; format: ADME
How it was run: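 10 mM DMSO stock added to human serum pre-warmed to 37 °C, giving 100 μM final. Samples taken over time and deproteinized with equal volume acetonitrile/0.1% HCOOH, then spun 2150 g 10 min and filtered. Analysed by RP-HPLC against 1–200 μM calibration. t1/2 from one-phase exponential decay fit, at least triplicate.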

[3] = Drug uptake in human U2OS/DX100 cells at 5 uM incubated for 24 hrs by fluorimetrical analysis; format: ADME, cell-based
How it was run: (§1)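 Intracellular drug measured after 24 h exposure to 5 μM. Cell lysates read fluorimetrically at ex 475/em 553 nm with cell-free blank subtracted. Converted by calibration curve to nmol drug/mg cell protein. Duplicate, n = 3, mean ± SD.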

[4] = tested on: H9c2; experiment: Cytotoxicity in rat H9c2 cells assessed as intracellular ROS accumulation at 5 uM incubated for 24 hrs by DCFDA-AM probe-based fluorimetrical analysis relative to control; format: cell-based; conditions: h9c2, 24 h
How it was run: (§2)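 After 24 h at 5 μM, 1×10^6 cells in 0.5 mL PBS were loaded with 5 μM DCFDA-AM for 30 min at 37 °C, spun and resuspended. Fluorescence read at ex 492/em 517 nm, expressed as nmol ROS/mg cell protein. Duplicate, n = 3, mean ± SD.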

[5] = tested on: U2OS; experiment: Induction of intracellular ROS accumulation in human U2OS cells at 5 uM incubated for 24 hrs by DCFDA-AM probe-based fluorimetrical analysis relative to control; format: functional, cell-based; how it was run: as §2
[6] = tested on: U2OS; experiment: Drug uptake in human U2OS cells at 5 uM incubated for 24 hrs by fluorimetrical analysis; format: ADME, cell-based; how it was run: as §1
[7] = Drug uptake in human U2OS/DX30 cells at 5 uM incubated for 24 hrs by fluorimetrical analysis; format: ADME, cell-based; how it was run: as §1
[8] = Induction of H2S release from compound in IMDM at 100 uM incubated for 1 to 24 hrs using DNS-Az by fluorimetric assay-based HPLC analysis; format: physicochemical
How it was run: (§3)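 Compound at 200 μM initial (half concentration for two low-solubility compounds) in medium or human serum at 37 °C with dansyl azide. Sampled at 1, 4 and 24 h, diluted with CH3CN, spun and filtered. Isocratic RP-HPLC with fluorescence ex 340/em 535 nm. Dansyl amide peak quantified against NaHS calibration as H2S index. At least triplicate.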

[9] = Drug uptake in human U2OS/DX580 cells at 5 uM incubated for 24 hrs by fluorimetrical analysis; format: ADME, cell-based; how it was run: as §1
[10] = tested on: H9c2; experiment: Drug uptake in rat H9c2 cells at 5 uM incubated for 24 hrs by fluorimetrical analysis; format: ADME, cell-based; conditions: h9c2, 24 h; how it was run: as §1
[11] = Induction of H2S release from compound in DMEM at 100 uM incubated for 1 to 24 hrs using DNS-Az by fluorimetric assay-based HPLC analysis; format: physicochemical; how it was run: as §3
[12] = Half life of compound in pre-heated DMEM at 200 uM at 37 degC by RP-HPLC analysis; format: physicochemical
How it was run: (§4)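 10 mM DMSO stock diluted into medium pre-warmed to 37 °C, giving 200 μM final, then incubated at 37 °C. Aliquots diluted 1:1 with acetonitrile/0.1% HCOOH, filtered and run on RP-HPLC, quantified against 1–200 μM standards. t1/2 from one-phase exponential decay fit, at least triplicate.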

[13] = biological target: DNA topoisomerase 2-alpha (Homo sapiens) (UniProt P11388); experiment: Inhibition of human topoisomerase 2-mediated DNA cleavage at 5 uM using supercoiled pHOT1 plasmid as substrate by agarose gel electrophoresis
Chain of DNA topoisomerase 2-alpha (Homo sapiens) (P11388 whole entry): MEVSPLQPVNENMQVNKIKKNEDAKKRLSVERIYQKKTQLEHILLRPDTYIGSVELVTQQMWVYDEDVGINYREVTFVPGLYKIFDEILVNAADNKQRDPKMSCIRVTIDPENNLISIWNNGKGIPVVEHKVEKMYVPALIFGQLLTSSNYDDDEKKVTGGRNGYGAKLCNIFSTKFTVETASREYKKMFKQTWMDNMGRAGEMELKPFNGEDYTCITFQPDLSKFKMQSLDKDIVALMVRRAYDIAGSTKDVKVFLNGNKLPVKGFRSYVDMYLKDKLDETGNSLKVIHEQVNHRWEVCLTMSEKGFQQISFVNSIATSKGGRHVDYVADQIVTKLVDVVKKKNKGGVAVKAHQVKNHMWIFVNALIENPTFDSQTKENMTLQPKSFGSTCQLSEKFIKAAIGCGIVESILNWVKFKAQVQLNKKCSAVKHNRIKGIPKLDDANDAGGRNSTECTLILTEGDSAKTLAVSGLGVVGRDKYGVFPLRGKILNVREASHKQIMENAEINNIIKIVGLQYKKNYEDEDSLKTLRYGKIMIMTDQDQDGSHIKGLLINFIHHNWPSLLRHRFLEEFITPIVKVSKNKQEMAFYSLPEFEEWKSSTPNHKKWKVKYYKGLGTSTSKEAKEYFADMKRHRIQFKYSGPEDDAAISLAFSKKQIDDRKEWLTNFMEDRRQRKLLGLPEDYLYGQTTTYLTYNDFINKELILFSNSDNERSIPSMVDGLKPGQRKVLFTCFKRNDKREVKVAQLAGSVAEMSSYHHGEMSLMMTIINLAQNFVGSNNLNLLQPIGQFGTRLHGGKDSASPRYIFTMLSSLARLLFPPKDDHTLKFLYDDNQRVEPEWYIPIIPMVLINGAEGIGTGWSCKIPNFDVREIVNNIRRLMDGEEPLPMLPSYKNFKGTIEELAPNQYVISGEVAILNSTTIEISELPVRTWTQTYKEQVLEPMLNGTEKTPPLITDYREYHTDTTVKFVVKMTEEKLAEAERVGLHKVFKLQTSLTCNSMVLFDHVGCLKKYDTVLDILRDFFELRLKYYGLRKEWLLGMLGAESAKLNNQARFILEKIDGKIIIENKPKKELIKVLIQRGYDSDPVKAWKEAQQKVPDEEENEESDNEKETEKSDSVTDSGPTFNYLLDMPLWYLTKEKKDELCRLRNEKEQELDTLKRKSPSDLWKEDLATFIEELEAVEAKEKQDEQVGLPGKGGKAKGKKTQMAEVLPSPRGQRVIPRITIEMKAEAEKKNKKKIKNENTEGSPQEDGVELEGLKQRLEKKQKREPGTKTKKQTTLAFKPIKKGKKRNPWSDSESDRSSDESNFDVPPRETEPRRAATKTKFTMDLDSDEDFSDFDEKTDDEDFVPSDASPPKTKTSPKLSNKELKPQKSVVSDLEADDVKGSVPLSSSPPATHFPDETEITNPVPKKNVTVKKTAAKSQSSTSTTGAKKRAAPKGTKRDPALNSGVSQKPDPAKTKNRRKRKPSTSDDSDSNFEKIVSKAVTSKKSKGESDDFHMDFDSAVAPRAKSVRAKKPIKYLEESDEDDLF

[14] = tested on: Serum; experiment: Induction of H2S release from compound in human serum at 100 uM incubated for 1 to 24 hrs using DNS-Az by fluorimetric assay-based HPLC analysis; format: functional; how it was run: as §3
[15] = tested on: H9c2; experiment: Cytotoxicity in rat H9c2 cells assessed as intracellular ROS accumulation at 5 uM incubated for 24 hrs in presence of hydroxocobalamin by DCFDA-AM probe-based fluorimetrical analysis relative to control; format: cell-based; conditions: h9c2, 24 h
How it was run: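 H9c2 cells held 24 h with 5 μM drug plus 100 μM hydroxocobalamin, then loaded with 5 μM DCFDA-AM for 30 min at 37 °C. Fluorescence read at 492/517 nm, expressed as nmol ROS/mg protein. Duplicate, n = 3.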

[16] = Stability of compound in pre-heated IMDM at 200 uM at 37 degC by RP-HPLC analysis; format: physicochemical; how it was run: as §4
[17] = tested on: H9c2; experiment: Cytotoxicity in rat H9c2 cells at 5 uM incubated for 24 hrs in presence of NAC by LDH release-based spectrofluorimetrical analysis relative to control; format: cell-based; conditions: h9c2, 24 h
[18] = tested on: U2OS; experiment: Induction of intracellular ROS accumulation in human U2OS/DX100 cells at 5 uM incubated for 24 hrs by DCFDA-AM probe-based fluorimetrical analysis relative to control; format: functional, cell-based; how it was run: as §2
[19] = tested on: U2OS; experiment: Increase in intracellular ROS accumulation in human U2OS cells at 5 uM incubated for 24 hrs in presence of hydroxocobalamin by DCFDA-AM probe-based fluorimetrical analysis relative to control; format: functional, cell-based
How it was run: (§5)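 Cells grown in DMEM with 10% FBS at 37 °C, 5% CO2, resistant variants selected in 30, 100 or 580 ng/mL doxorubicin; treated 24 h with 5 μM drug plus 100 μM hydroxocobalamin. 1×10^6 cells loaded 30 min at 37 °C with 5 μM DCFDA-AM in PBS; fluorescence at ex 492/em 517 nm, expressed as nmol ROS/mg protein; duplicates, n = 3.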

[20] = tested on: U2OS; experiment: Increase in intracellular ROS accumulation in human U2OS/DX100 cells at 5 uM incubated for 24 hrs in presence of hydroxocobalamin by DCFDA-AM probe-based fluorimetrical analysis relative to control; format: functional, cell-based; how it was run: as §5
[21] = tested on: U2OS; experiment: Increase in intracellular ROS accumulation in human U2OS/DX580 cells at 5 uM incubated for 24 hrs in presence of hydroxocobalamin by DCFDA-AM probe-based fluorimetrical analysis relative to control; format: functional, cell-based; how it was run: as §5
[22] = tested on: U2OS; experiment: Increase in intracellular ROS accumulation in human U2OS/DX30 cells at 5 uM incubated for 24 hrs in presence of hydroxocobalamin by DCFDA-AM probe-based fluorimetrical analysis relative to control; format: functional, cell-based; how it was run: as §5
[23] = tested on: U2OS; experiment: Induction of intracellular ROS accumulation in human U2OS/DX580 cells at 5 uM incubated for 24 hrs by DCFDA-AM probe-based fluorimetrical analysis relative to control; format: functional, cell-based; how it was run: as §2
[24] = tested on: U2OS; experiment: Induction of intracellular ROS accumulation in human U2OS/DX30 cells at 5 uM incubated for 24 hrs by DCFDA-AM probe-based fluorimetrical analysis relative to control; format: functional, cell-based; how it was run: as §2
[25] = tested on: U2OS; experiment: Activity at PgP in human […] cells assessed as Vmax measured per mg of protein incubated for 20 mins by fluorimetrical analysis; format: cell-based
How it was run: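 U-2OS/DX580 cells exposed 20 min to 0-50 μM drug, washed, intracellular doxorubicin read fluorimetrically; parallel dishes left a further 10 min at 37 °C before reading. Efflux rate (difference, nmol extruded/min/mg cell protein) plotted against initial concentration; Vmax and Km fitted. Means ± SD, n = 3.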

half-life at 100 µM [2] [min] | Drug uptake [3] | Drug uptake [6] | Drug uptake [7] | Activity [8] | Drug uptake [9] | Drug uptake [10] | Activity [11] | half-life at 200 µM [12] [min] | inhibition [13] | Stability [16] | SMILES | Activity [1] | Activity [4] | Activity [5] | Activity [14] | Activity [15] | Activity [17] | other results
– | – | – | – | – | – | – | – | – | – | – | COC(=O)c1ccc(C(N)=S)cc1 | Toxic | – | – | – | – | – | –
228 | Active | Active | Active | Not Active | Active | Active | Not Active | 336 | inactive | Stable | C=CCSSCCC(=O)OCC(=O)[C@]1(O)Cc2c(O)c3c(c(O)c2[C@@H](O[C@H]2C[C@H](N)[C@H](O)[C@H](C)O2)C1)C(=O)c1c(OC)cccc1C3=O.Cl | Toxic | Non-toxic | inactive | Active | Toxic | – | –
17 | – | – | – | Not Active | – | Active | Not Active | 17 | inactive | Unstable | COc1cccc2c1C(=O)c1c(O)c3c(c(O)c1C2=O)C[C@@](O)(C(=O)COC(=O)c1csc(=S)s1)C[C@@H]3O[C@H]1C[C@H](N)[C@H](O)[C@H](C)O1.Cl | Non-toxic | Non-toxic | inactive | Active | Toxic | Non-toxic | –
– | – | – | – | – | – | – | – | – | – | – | C=CCSSCCC(=O)OCC | Toxic | – | – | – | – | – | –
276 | Active | Active | Active | Active | Active | Active | Active | 1290 | inactive | Stable | COc1cccc2c1C(=O)c1c(O)c3c(c(O)c1C2=O)C[C@@](O)(C(=O)COC(=O)c1ccc(-c2cssc2=S)cc1)C[C@@H]3O[C@H]1C[C@H](N)[C@H](O)[C@H](C)O1.Cl | Non-toxic | Non-toxic | inactive | Active | Toxic | Non-toxic | Activity [18]: inactive; Activity [19]: Active; Activity [20]: Active; Activity [21]: Active; Activity [22]: Active; Activity [23]: inactive; Activity [24]: inactive
11 | – | – | – | Not Active | – | Active | Not Active | < 1 | inactive | Unstable | C=CCSCC(NC(C)=O)C(=O)OCC(=O)[C@]1(O)Cc2c(O)c3c(c(O)c2[C@@H](O[C@H]2C[C@H](N)[C@H](O)[C@H](C)O2)C1)C(=O)c1c(OC)cccc1C3=O.Cl (some centres not stated) | Non-toxic | Non-toxic | inactive | inactive | Toxic | Non-toxic | –
3 | – | – | – | Not Active | – | Active | Not Active | 16 | inactive | Unstable | COc1cccc2c1C(=O)c1c(O)c3c(c(O)c1C2=O)C[C@@](O)(C(=O)COC(=O)COc1ccc(-c2cc(=S)ss2)cc1)C[C@@H]3O[C@H]1C[C@H](N)[C@H](O)[C@H](C)O1.Cl | Non-toxic | Non-toxic | inactive | Active | Toxic | Non-toxic | –
38 | Active | Active | Active | Not Active | Active | Active | Not Active | 204 | inactive | Stable | COc1cccc2c1C(=O)c1c(O)c3c(c(O)c1C2=O)C[C@@](O)(C(=O)COC(=O)c1ccc(C(N)=S)cc1)C[C@@H]3O[C@H]1C[C@H](N)[C@H](O)[C@H](C)O1.Cl | Toxic | Non-toxic | inactive | Active | Toxic | – | –

SMILES | half-life at 100 µM [2] [min] | Drug uptake [3] | Drug uptake [6] | Drug uptake [7] | Activity [8] | Drug uptake [9] | Drug uptake [10] | Activity [11] | half-life at 200 µM [12] [min] | inhibition [13] | Stability [16] | Activity [1] | Activity [4] | Activity [5] | Activity [14] | Activity [15] | Activity [17] | other results
COc1cccc2c1C(=O)c1c(O)c3c(c(O)c1C2=O)C[C@@](O)(C(=O)COC(=O)c1ccc(-c2ssc(=S)c2-c2ccccc2)cc1)C[C@@H]3O[C@H]1C[C@H](N)[C@H](O)[C@H](C)O1.Cl | 168 | Active | Active | Active | Not Active | Active | Active | Not Active | > 1440 | inactive | Stable | Non-toxic | Non-toxic | inactive | Active | Toxic | Non-toxic | Activity [18]: inactive; Activity [19]: Active; Activity [20]: Active; Vmax [25]: 10.2 nmol/min/mg; Activity [21]: Active; Activity [22]: Active; Activity [23]: inactive; Activity [24]: inactive
